Each block holds one compound with its values, some of them ahead of it. Active and inactive are the calls of the source. No cut-off for these calls is given here.
Assays:
KB = experiment: Cytotoxicity against human KB cells after 72 hrs by MTT assay; assay type: functional, cell-based
HL-60 = experiment: Cytotoxicity against human HL60 cells after 72 hrs by MTT assay; assay type: functional, cell-based; settings: HL-60, 72 h
How it was run: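 Leukemia cells seeded in 96-well plates and exposed in triplicate to graded compound concentrations for 72 h at 37 °C. Viability was read by MTT. IC50 was derived by the Logit method from at least three independent experiments.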

MDA-MB-231 = experiment: Cytotoxicity against human MDA-MB-231 cells after 72 hrs by MTT assay; assay type: functional, cell-based; settings: MDA-MB-231, 72 h
[1] = molecular target: DNA topoisomerase 2-alpha (Homo sapiens) (UniProt P11388); experiment: Inhibition of DNA topoisomerase 2 alpha assessed as ATP-dependent decatenation of DNA in cell free system
Chain of DNA topoisomerase 2-alpha (Homo sapiens) (P11388 whole entry): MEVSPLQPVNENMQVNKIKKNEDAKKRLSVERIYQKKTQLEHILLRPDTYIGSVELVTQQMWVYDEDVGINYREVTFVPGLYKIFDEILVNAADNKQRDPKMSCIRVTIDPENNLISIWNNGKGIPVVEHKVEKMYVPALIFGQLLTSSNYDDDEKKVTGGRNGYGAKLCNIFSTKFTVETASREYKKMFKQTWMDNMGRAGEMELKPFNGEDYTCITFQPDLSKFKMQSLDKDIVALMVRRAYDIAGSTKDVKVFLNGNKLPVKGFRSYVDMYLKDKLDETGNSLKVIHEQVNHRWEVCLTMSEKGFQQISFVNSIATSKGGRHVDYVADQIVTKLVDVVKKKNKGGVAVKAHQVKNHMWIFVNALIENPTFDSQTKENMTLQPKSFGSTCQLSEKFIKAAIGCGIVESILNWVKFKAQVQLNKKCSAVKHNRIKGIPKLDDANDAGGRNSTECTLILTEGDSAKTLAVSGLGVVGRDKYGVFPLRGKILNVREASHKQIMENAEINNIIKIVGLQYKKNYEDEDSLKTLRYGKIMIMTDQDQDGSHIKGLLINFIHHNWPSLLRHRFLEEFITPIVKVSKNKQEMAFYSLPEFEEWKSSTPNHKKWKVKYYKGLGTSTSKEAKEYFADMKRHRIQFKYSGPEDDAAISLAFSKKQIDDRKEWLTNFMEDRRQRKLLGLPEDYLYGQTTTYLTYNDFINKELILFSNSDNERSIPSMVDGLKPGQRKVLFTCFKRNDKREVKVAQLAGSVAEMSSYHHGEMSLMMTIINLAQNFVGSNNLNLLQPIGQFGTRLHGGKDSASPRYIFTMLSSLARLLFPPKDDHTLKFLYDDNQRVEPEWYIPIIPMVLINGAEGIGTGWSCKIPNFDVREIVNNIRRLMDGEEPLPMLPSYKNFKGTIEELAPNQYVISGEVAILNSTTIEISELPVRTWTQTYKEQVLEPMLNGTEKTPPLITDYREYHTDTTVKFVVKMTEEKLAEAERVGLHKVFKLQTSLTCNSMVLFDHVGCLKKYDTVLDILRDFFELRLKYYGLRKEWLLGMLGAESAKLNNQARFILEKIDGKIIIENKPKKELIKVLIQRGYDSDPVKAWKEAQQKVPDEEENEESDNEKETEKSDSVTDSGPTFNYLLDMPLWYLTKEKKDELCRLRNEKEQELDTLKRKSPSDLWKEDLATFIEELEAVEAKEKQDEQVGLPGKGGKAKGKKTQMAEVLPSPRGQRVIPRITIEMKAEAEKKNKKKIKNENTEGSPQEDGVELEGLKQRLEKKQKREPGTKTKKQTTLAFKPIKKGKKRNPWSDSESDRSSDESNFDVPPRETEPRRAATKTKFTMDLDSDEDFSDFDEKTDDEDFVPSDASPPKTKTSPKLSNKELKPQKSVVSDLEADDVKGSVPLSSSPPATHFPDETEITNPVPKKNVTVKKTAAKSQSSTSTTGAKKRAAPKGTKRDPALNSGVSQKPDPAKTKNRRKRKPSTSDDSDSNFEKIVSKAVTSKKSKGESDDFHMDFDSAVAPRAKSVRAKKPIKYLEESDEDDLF

Structure (SMILES): Cc1cc(O)c2c(c1)C(=O)c1cc(O)cc(O)c1C2=O [EMODIN]
IC50 (KB): > 20 µM
IC50 (HL-60): > 20 µM
IC50 (MDA-MB-231): > 20 µM

Structure (SMILES): COc1cc(C)cc2c1C(=O)c1c(OC)cc(O[C@@H]3O[C@@H](C)[C@H](O)[C@@H](OC(C)=O)[C@H]3OC(C)=O)cc1C2=O
IC50 (KB): > 20 µM
IC50 (HL-60): > 20 µM
IC50 (MDA-MB-231): > 20 µM

inhibition [1]: Active
Structure (SMILES): CC(=O)O[C@@H]1[C@@H](O)[C@@H](O)[C@H](Oc2cc(O)c3c(c2)C(=O)c2cc(C)cc(O)c2C3=O)O[C@H]1C
IC50 (KB): > 20 µM
IC50 (HL-60): > 20 µM
IC50 (MDA-MB-231): 7.9 µM

inhibition [1]: Active
Structure (SMILES): CC(=O)O[C@@H]1[C@@H](O)[C@H](C)O[C@@H](Oc2cc(O)c3c(c2)C(=O)c2cc(C)cc(O)c2C3=O)[C@@H]1OC(C)=O
IC50 (KB): 1.1 µM
IC50 (HL-60): 3.6 µM
IC50 (MDA-MB-231): > 20 µM

Structure (SMILES): CCCC(=O)O[C@@H]1[C@@H](O)[C@H](C)O[C@@H](Oc2cc(O)c3c(c2)C(=O)c2cc(C)cc(O)c2C3=O)[C@@H]1OC(=O)CCC
IC50 (KB): > 20 µM
IC50 (HL-60): > 20 µM
IC50 (MDA-MB-231): > 20 µM

inhibition [1]: Active
Structure (SMILES): CC(=O)O[C@@H]1[C@@H](O[C@@H]2O[C@@H](C)[C@H](O)[C@@H](OC(C)=O)[C@H]2OC(C)=O)[C@H](C)O[C@@H](Oc2cc(O)c3c(c2)C(=O)c2cc(C)cc(O)c2C3=O)[C@@H]1OC(C)=O
IC50 (KB): 8.3 µM
IC50 (HL-60): 11.8 µM
IC50 (MDA-MB-231): > 20 µM

inhibition [1]: Active
Structure (SMILES): CC(=O)Oc1cc(C)cc2c1C(=O)c1c(OC(C)=O)cc(O[C@@H]3O[C@@H](C)[C@H](OC(C)=O)[C@@H](OC(C)=O)[C@H]3OC(C)=O)cc1C2OC(C)=O (mixture of isomers)
IC50 (KB): 1.1 µM
IC50 (HL-60): 1.5 µM
IC50 (MDA-MB-231): 1.7 µM

Structure (SMILES): CC(=O)O[C@@H]1[C@@H](OC(C)=O)[C@@H](O)[C@H](Oc2cc(O)c3c(c2)C(=O)c2cc(C)cc(O)c2C3=O)O[C@H]1C
IC50 (KB): > 20 µM
IC50 (HL-60): > 20 µM
IC50 (MDA-MB-231): 1.2 µM

Structure (SMILES): CC(=O)O[C@@H]1[C@@H](O)[C@@H](OC(C)=O)[C@H](Oc2cc(O)c3c(c2)C(=O)c2cc(C)cc(O)c2C3=O)O[C@H]1C
IC50 (KB): > 20 µM
IC50 (HL-60): > 20 µM
IC50 (MDA-MB-231): > 20 µM

Structure (SMILES): CC(=O)OC1c2cc(C)cc(O)c2C(=O)c2c(O)cc(O[C@@H]3O[C@@H](C)[C@H](O)[C@@H](OC(C)=O)[C@H]3OC(C)=O)cc21 (mixture of isomers)
IC50 (KB): 0.3 µM
IC50 (HL-60): 0.8 µM
IC50 (MDA-MB-231): 0.4 µM
